# Reference: ChEMBL document CHEMBL3286338, “SAR studies on hydropentalene derivatives--Important core units of biologically active tetramic acid macrolactams and ptychanolides” (Bioorg Med Chem, 2014)
# The source made the active and inactive calls. The calls are words filed in the database; no cut-off is given here.
# Assays:
# L929 [1] = test: Antiproliferative activity against mouse L929 cells by MTT assay; format: functional, cell-based
# Summary of the method: (§1)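 Cells kept in supplier-recommended media at 37 °C, 10% CO2. Serial dilutions added to a cell suspension (50,000 per mL) and incubated 5 d alongside blank and solvent controls. MTT then added to 0.5 mg mL^-1 final for 2 h, and formazan precipitate collected by centrifugation. Run as two parallel experiments; activity taken as mean relative to controls set at 100%.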
# [2] = Antiproliferative activity against human KB-3-1 cells by MTT assay; format: functional, cell-based; summary of the method: as §1
# L929 [3] = test: Effect on microtubule polymerization in mouse L929 cells at 3 ng/ml by impedance profiling; format: cell-based
# Summary of the method: (§2)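 L-929 mouse fibroblasts were cultured at 37 °C and 10% CO₂ in supplier-recommended medium. Cells were exposed to compound, with methanol-only controls, and impedance was recorded over time. The time-dependent impedance curves served as a mode-of-action fingerprint and were compared statistically, by cluster analysis, with curves from a panel of reference compounds, including microtubule-interfering agents.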
# L929 [4] = test: Effect on spindle formation in mouse L929 cells at 3 ng/ml by impedance profiling; format: cell-based; summary of the method: as §2
# L929 [5] = test: Effect on microtubule polymerization in mouse L929 cells at 0.4 ug/ml by impedance profiling; format: cell-based
# Summary of the method: (§3)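 L-929 cell cultures incubated with compound while impedance was recorded over time. The time-dependent impedance curves served as a mode-of-action fingerprint and were compared statistically, by cluster analysis, against curves from a set of reference compounds. Controls received methanol.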
# L929 [6] = test: Effect on spindle formation in mouse L929 cells at 0.4 ug/ml by impedance profiling; format: cell-based; summary of the method: as §3
# [7] = Cytotoxicity against Potorous tridactylus PtK2 cells by MTT assay; format: functional, cell-based; summary of the method: as §1
# PtK2 [8] = test: Effect on microtubular network in Potorous tridactylus PtK2 cells at 4 ug/ml for overnight incubation by DAPI staining analysis; format: functional, cell-based
# Summary of the method: (§4)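 PtK2 cells on glass coverslips incubated overnight with compound or with methanol only. For alpha-tubulin staining, fixed in cold (-20 °C) MeOH/acetone (1:1) for 10 min, then probed with primary antibody. DNA counterstained. Microtubular network, mitotic spindles and chromosome distribution assessed by fluorescence microscopy.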
# PtK2 [9] = test: Effect on mitotic spindle in Potorous tridactylus PtK2 cells at 4 ug/ml for overnight incubation by DAPI staining analysis; format: functional, cell-based; summary of the method: as §4
# PtK2 [10] = test: Effect on chromosme distribution in Potorous tridactylus PtK2 cells at 4 ug/ml for overnight incubation by DAPI staining analysis; format: functional, cell-based; summary of the method: as §4
# Tubulin (Sus scrofa) = Tubulin (Sus scrofa) (UniProt P02554+P02550); test: Inhibition of porcine tubulin polymerization at 500 ug/ml by fluorescence analysis; format: protein assay
# Summary of the method: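 Porcine tubulin (kit master mix with buffer, glycerol and GTP) mixed with compound at a 5:50 volume ratio. Placed at once in a fluorimeter at 37 °C. Polymerization followed by incorporation of a fluorescent reporter, read at 460 nm (excitation 340 nm) for about 1 h. Methanol and nocodazole served as controls.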
# PtK2 [11] = test: Effect on F-actin cytoskeleton in Potorous tridactylus PtK2 cells at 3 ug/ml for overnight incubation by DAPI staining analysis; format: cell-based
# Summary of the method: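 PtK2 cells grown on glass coverslips and exposed to compound overnight, with methanol-only controls. Fixed in 3.7% formalin for 10 min, permeabilized with 0.1% Triton X-100 for 5 min, then stained with Alexa Fluor 488 phalloidin (1:100) for 1 h. F-actin (green) and DNA (blue) examined by fluorescence microscopy.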
# Tubulin (Sus scrofa), sequence (P02550 whole entry, looked up): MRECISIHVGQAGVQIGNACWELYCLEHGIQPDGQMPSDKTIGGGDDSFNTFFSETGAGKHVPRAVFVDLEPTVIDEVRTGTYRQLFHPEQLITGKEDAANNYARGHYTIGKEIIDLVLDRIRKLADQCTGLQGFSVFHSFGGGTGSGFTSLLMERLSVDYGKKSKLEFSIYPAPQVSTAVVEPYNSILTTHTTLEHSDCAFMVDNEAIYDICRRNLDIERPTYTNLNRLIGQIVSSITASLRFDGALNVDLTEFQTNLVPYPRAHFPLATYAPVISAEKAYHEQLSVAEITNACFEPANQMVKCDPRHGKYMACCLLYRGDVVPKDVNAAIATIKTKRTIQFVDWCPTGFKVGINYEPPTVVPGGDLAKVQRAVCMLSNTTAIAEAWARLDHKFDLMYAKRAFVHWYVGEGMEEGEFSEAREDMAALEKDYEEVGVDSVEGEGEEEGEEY
# Tubulin (Sus scrofa), sequence (P02554 whole entry, looked up): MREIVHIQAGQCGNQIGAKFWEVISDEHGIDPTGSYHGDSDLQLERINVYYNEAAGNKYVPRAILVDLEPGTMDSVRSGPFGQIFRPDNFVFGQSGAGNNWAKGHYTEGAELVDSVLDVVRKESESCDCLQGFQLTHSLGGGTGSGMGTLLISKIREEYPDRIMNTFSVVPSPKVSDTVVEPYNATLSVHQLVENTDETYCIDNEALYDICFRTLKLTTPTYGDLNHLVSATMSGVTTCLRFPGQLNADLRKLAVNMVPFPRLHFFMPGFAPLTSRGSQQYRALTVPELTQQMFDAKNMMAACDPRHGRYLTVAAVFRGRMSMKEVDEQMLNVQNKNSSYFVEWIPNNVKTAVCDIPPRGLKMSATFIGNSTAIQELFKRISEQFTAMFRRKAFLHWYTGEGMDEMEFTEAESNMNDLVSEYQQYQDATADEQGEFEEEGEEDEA
SMILES,IC50 (L929 [1]),IC50 [2],further results
C=CC[C@@H]1[C@@H]2[C@@H](CC(=O)[C@H]2C)C[C@H]1O[Si](c1ccccc1)(c1ccccc1)C(C)(C)C,16.2 µM,20.3 µM,–
C=CC[C@@H]1[C@H]2[C@H](C)C=C[C@H]2C[C@H]1O[Si](c1ccccc1)(c1ccccc1)C(C)(C)C,7.2 µM,> 96 µM,–
CC1(C)COC2(CC[C@@H]3[C@@H](O)[C@H](O)C[C@@H]32)OC1,> 40 µg/mL,> 40 µg/mL,–
CC1(C)COC2(C[C@@H]3CC=C[C@@H]3C2)OC1,> 40 µg/mL,> 40 µg/mL,–
Cc1ccc(S(=O)(=O)N/N=C2/C[C@@H]3CC4(C[C@@H]3C2)OCC(C)(C)CO4)cc1,> 40 µg/mL,> 40 µg/mL,–
C=CC[C@@H]1[C@H]2C/C(=N\NS(=O)(=O)c3ccc(C)cc3)[C@H](C)[C@H]2C[C@H]1O[Si](c1ccccc1)(c1ccccc1)C(C)(C)C,20 µM,13.3 µM,–
CC(C)(C)[Si](C)(C)OC1CCCC2C1C(=O)[C@H]1CC(Br)C3(OCCO3)[C@@H]21 (stereo partly drawn),32 µg/mL,> 40 µg/mL,–
C[C@H]1C(=O)C[C@]2(C)CC3(C[C@]12C)OCC(C)(C)CO3,> 150 µM,–,–
O[C@@H]1[C@H]2CCC3(OCCO3)[C@H]2C[C@@H]1O,> 40 µg/mL,> 40 µg/mL,–
CC(C)(C)[Si](O[C@H]1C[C@H]2CC(=O)C[C@H]2C1)(c1ccccc1)c1ccccc1,> 40 µg/mL,> 40 µg/mL,–
C=C1C[C@@H]2CC3(C[C@@H]2C1)OCC(C)(C)CO3,> 40 µg/mL,> 40 µg/mL,–
C=CC[C@@H]1[C@@H]2[C@H](C[C@H]1O[Si](c1ccccc1)(c1ccccc1)C(C)(C)C)[C@@H](C)C(=O)[C@H]2C,5.8 µg/mL,7.9 µg/mL,–
CC(C)(C)[Si](OC1CCCCC1)(c1ccccc1)c1ccccc1,40 µg/mL,7.5 µg/mL,–
C=CC[C@@H]1C(=O)C[C@H]2C[C@@H](O[Si](c3ccccc3)(c3ccccc3)C(C)(C)C)[C@H](C)[C@H]21,5.1 µM,16.2 µM,–
CC(C)(C)[Si](O[C@@H]1[C@H]2CCC3(OCCO3)[C@H]2C[C@H]1O)(c1ccccc1)c1ccccc1,41 µM,–,–
CC(C)(C)[Si](C)(C)OC1CCCC1,> 200 µM,> 200 µM,–
CCC(=O)O[C@@H]1C[C@@H]2CC3(C[C@@H]2C1)OCC(C)(C)CO3,> 142 µM,> 142 µM,–
C=CCC[C@H]1CC(=O)[C@@H]2C=CC(=O)[C@H]12 (racemic),20 µM,16.3 µM,–
Cc1cc(C)c(O[C@@H]2C[C@@H]3CC4(C[C@@H]3C2)OCC(C)(C)CO4)c(C)c1,> 40 µg/mL,> 40 µg/mL,–

SMILES,IC50 (L929 [1]),IC50 [2],further results
O=C1CC[C@H]2[C@@H]1CCC21OCCO1,> 40 µg/mL,> 40 µg/mL,–
C[C@@H]1[C@H]2CC(=O)[C@H](C)[C@H]2C[C@H]1O[Si](c1ccccc1)(c1ccccc1)C(C)(C)C,7.4 µM,15.2 µM,–
O=C1C[C@@H]2C[C@H](O)C[C@@H]2C1,> 40 µg/mL,> 40 µg/mL,–
C[C@@H]1[C@H](O[Si](c2ccccc2)(c2ccccc2)C(C)(C)C)C[C@]2(C)CC(=O)C[C@]12C,35.7 µM,–,–
BrC1C[C@H]2[C@H](CC(Br)C23OCCO3)C12CCCC2 (stereo partly drawn),> 40 µg/mL,> 40 µg/mL,–
C=CC[C@@H]1[C@H]2CC(=O)[C@H](C)[C@H]2C[C@H]1O[Si](c1ccccc1)(c1ccccc1)C(C)(C)C,32.4 µM,16 µM,–
C1COC2(CC[C@@H]3[C@H]4O[C@H]4C[C@@H]32)O1,> 40 µg/mL,–,–
CC(C)=CC[C@H]1C(=O)C[C@@H]2[C@@H](C)[C@H](O[Si](c3ccccc3)(c3ccccc3)C(C)(C)C)C[C@@H]21,23.9 µM,28.2 µM,–
C=CC[C@@H]1[C@@H]2[C@@H](CC(=O)[C@H]2CC=C)C[C@H]1O,> 40 µg/mL,> 40 µg/mL,–
CC1(C)COC2(C[C@H]3C[C@H](O)C[C@H]3C2)OC1,> 40 µg/mL,> 40 µg/mL,–
C=CC[C@@H]1[C@@H]2[C@@H](C/C(=N/NS(=O)(=O)c3ccc(C)cc3)[C@H]2C)C[C@H]1O[Si](c1ccccc1)(c1ccccc1)C(C)(C)C,> 67 µM,12.5 µM,–
O=C1C[C@@H]2C[C@@H](O)C[C@@H]2C1,> 40 µg/mL,> 40 µg/mL,–
CC(C)(C)[Si](O[C@H]1[C@H]2CCC3(OCCO3)[C@H]2C[C@@H]1O)(c1ccccc1)c1ccccc1,38.8 µM,–,–
O=C1C2C(O)CCCC2[C@H]2[C@@H]1CC(Br)C21OCCO1 (stereo partly drawn),22 µg/mL,10 µg/mL,–
CC(C)=CC[C@@H]1C(=O)C[C@H]2C[C@@H](O[Si](c3ccccc3)(c3ccccc3)C(C)(C)C)[C@H](C)[C@H]21,5.6 µM,21.7 µM,–
C=CCC[C@H]1CC2(OCCO2)[C@@H]2C=CC(=O)[C@H]12 (racemic),25.6 µM,32 µM,–
CC(C)(C)[Si](OC1CCCCCC1)(c1ccccc1)c1ccccc1,40 µg/mL,6.2 µg/mL,–
CC1(C)COC2(C[C@@H]3CC4OC4[C@@H]3C2)OC1 (stereo partly drawn),> 40 µg/mL,> 40 µg/mL,–
C=CC[C@@H]1[C@H]2CC(=O)[C@H](CC=C)[C@H]2C[C@H]1O,> 40 µg/mL,> 40 µg/mL,–

SMILES,IC50 (L929 [1]),IC50 [2],further results
CCCC(=O)OCN(C(=O)[C@@H](NC(=O)[C@H]1CCCCN1C)[C@@H](C)CC)[C@H](C[C@@H](OC(C)=O)c1nc(C(=O)N[C@@H](Cc2ccc(O)cc2)C[C@H](C)C(=O)O)cs1)C(C)C,–,–,Activity (L929 [3]): Active; Activity (L929 [4]): Active
C#CC(=O)O[C@H]1C[C@@H]2C[C@H](O[Si](c3ccccc3)(c3ccccc3)C(C)(C)C)C[C@@H]2C1,9.3 µM,–,–
CC(C)(C)[Si](C)(C)OC1CCCC2C1C(O)[C@H]1CC(Br)C3(OCCO3)[C@@H]21 (stereo partly drawn),15 µg/mL,14 µg/mL,–
CC(C)(C)[Si](OC1CCCC1)(c1ccccc1)c1ccccc1,61.6 µM,–,–
C=CC[C@H]1C(=O)C[C@@H]2[C@@H](C)[C@H](O[Si](c3ccccc3)(c3ccccc3)C(C)(C)C)C[C@@H]21,17.8 µM,6.9 µM,–
C[C@@H]1[C@@H]2[C@@H](CC(=O)[C@H]2C)C[C@H]1O[Si](c1ccccc1)(c1ccccc1)C(C)(C)C,14.8 µM,7.4 µM,–
C[C@H]1[C@H](O[Si](c2ccccc2)(c2ccccc2)C(C)(C)C)C[C@]2(C)CC(=O)C[C@]12C,14.3 µM,–,–
CC1(C)COC2(C[C@H]3C[C@@H](CO)C[C@H]3C2)OC1,> 40 µg/mL,> 40 µg/mL,–
C=CC[C@@H]1[C@H]2C=C[C@H](C)[C@H]2C[C@H]1O[Si](c1ccccc1)(c1ccccc1)C(C)(C)C,20.4 µM,> 96 µM,–
CC(C)[Si](OC1CCCC1)(C(C)C)C(C)C,111 µM,124 µM,–
O=CCCCC1CC(=O)[C@H]2[C@@H]1CCC21OCCO1 (stereo partly drawn),> 40 µg/mL,> 40 µg/mL,–
C[C@@H]1[C@H](O)C[C@]2(C)CC3(C[C@]12C)OCC(C)(C)CO3,> 150 µM,–,–
C[C@H]1[C@H](O)C[C@]2(C)CC3(C[C@]12C)OCC(C)(C)CO3,> 150 µM,–,–
O=C1C=C(CCCCOCc2ccccc2)[C@H]2CCC3(OCCO3)[C@@H]12,> 40 µg/mL,> 40 µg/mL,–
O=C1C=C[C@H]2C(=O)C=C[C@@H]12,3 µM,6 µM,Activity (L929 [5]): Active; Activity (L929 [6]): Active; IC50 [7]: 3 µM; Activity (PtK2 [8]): Active; Activity (PtK2 [9]): Active; Activity (PtK2 [10]): Active; inhibition (Tubulin (Sus scrofa)): Active; Activity (PtK2 [11]): inactive
O=C1CC(CCCCO)[C@H]2CCC3(OCCO3)[C@@H]12 (stereo partly drawn),> 40 µg/mL,> 40 µg/mL,–
C[C@H]1[C@H](O[Si](c2ccccc2)(c2ccccc2)C(C)(C)C)C[C@]2(C)CC3(C[C@]12C)OCC(C)(C)CO3,15.8 µM,–,–
C[C@@H]1[C@H](O[Si](c2ccccc2)(c2ccccc2)C(C)(C)C)C[C@]2(C)CC3(C[C@]12C)OCC(C)(C)CO3,11.8 µM,–,–
